# APJ antag: APJ receptor antagonism; P35414; CHO-K1 APJ beta-arrestin complementation, luminescence; inhibition, % at 20 µM; actives 0.32% (n = 330,000); AID 2521;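 active = inhibition above about 40% at 20 µM, limit read from the data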;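 also: cells challenged with 10 nM apelin-13 agonist together with compound; plate controls were apelin-13 plus DMSO wells for no effect and DMSO wells lacking apelin-13 for full effect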
# Target sequence (P35414 whole entry, looked up): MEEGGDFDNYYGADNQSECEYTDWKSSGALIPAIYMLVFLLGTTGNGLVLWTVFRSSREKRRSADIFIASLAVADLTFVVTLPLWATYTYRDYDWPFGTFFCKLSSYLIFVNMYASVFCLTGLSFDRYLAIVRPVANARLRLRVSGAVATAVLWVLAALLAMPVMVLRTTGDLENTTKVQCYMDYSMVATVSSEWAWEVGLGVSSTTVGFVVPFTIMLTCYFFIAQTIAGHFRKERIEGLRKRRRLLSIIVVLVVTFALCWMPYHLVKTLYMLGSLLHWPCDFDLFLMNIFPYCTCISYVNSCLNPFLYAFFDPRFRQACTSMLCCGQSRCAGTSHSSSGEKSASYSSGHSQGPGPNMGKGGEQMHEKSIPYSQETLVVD
# APJ ag: agonists of human APJ apelin receptor; actives 0.11% (n = 330,000); activation, % at 20 µM; CHO-K1 APJ PathHunter beta-arrestin, luminescence; 0% DMSO wells, 100% apelin; P35414;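 active = activation more than six SD over the plate average, tested at 20 µM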;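 also: 0% = DMSO alone and 100% = apelin-13 at 10 nM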
#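 Assay system: CHO-K1 cells stably expressing ProLink-tagged human APJ and arrestin–beta-gal acceptor. Compound dosing: 20 µM single point, 1% DMSO. Times: 16-18 h seeding, 90 min dark compound exposure, 60 min detection. Detection: beta-gal luminescence. Evaluation: APJ–arrestin association signal. Controls: negative DMSO alone, positive Apelin-13 at 10 nM.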
# B2AR ag: human beta-2 adrenergic receptor agonism by FAP; Am2.2-beta2AR cells, FAP receptor internalization, flow cytometry; P07550; actives 0.43% (n = 340,000); response, % (concentration not given with the values);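 active = response above a set limit, near 3 SD of response in nonfluorescent compounds, cut at about 42% in these data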
# CCR6 antag: CCR6 (human) receptor antagonism; P51684; CHO-K1 CCR6 PathHunter beta-arrestin, luminescence, CCL20-stimulated; inhibition, % at 20 µM; actives 0.49% (n = 340,000); AID 493098;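 active = compounds whose inhibition of the agonist-driven luminescence signal at 20 µM reaches about 50%, limit read from the data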;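 also: cells stimulated with CCL20 at 14 nM final; plate controls were DMSO with CCL20 for no effect and DMSO without agonist for full effect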
# CXCR6 block: blocks human CXCR6 beta-arrestin recruitment; O00574; CHO-K1 PathHunter CXCR6 beta-arrestin, luminescence; inhibition, % at 20 µM; actives 0.36% (n = 360,000); in the data active = inhibition above about 34%, passing the limit was not always enough;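 also: antagonist mode with CXCL16 agonist at 10 nM final; 0% = 10 nM CXCL16 with DMSO and 100% = unstimulated wells without agonist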
# EBI2 antag: blocks human EBI2 receptor beta-arrestin signaling; actives 0.81% (n = 360,000); inhibition, % at 5 µM; P32249; EBI2 beta-arrestin recruitment, luminescence, 7a,25-OHC stimulated; in the data active = inhibition above about 38%;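 also: enzyme fragment complementation signal reports receptor beta-arrestin coupling in cells; 0% = agonist plus DMSO wells and 100% = wells without agonist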
# B2AR ag CP1: human beta-2 adrenergic receptor agonism, cherry pick | AID 540358 | Am2.2-beta2AR cells, FAP surface receptor, flow cytometry; active compounds read low | percent response (surface receptor), % at 10 µM | shares compounds with B2AR ag | actives 25% (n = 1,100);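 active = surface receptor percent response at or below 58%, roughly 3 SD from nonfluorescent compounds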
# FAP fluor counter: flagged in Am2.2 fluorescence counterscreen for beta-2AR agonists. AID 588765. calls only at 10 µM. 1,100 tested, under 10 active. Am2.2 cells, FAP fluorogen flow cytometry; active compounds read low. shares compounds with B2AR ag;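 active = percent response below a set limit in fluorescence channel 1 and below 50% in channel 8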
# * hit, by the source's call; i = inactive; · = not tested or not shown. The list is not random: actives were taken first. Their share in the collection is about 1.8%.
SMILES,APJ antag,APJ ag,B2AR ag,CCR6 antag,CXCR6 block,EBI2 antag,B2AR ag CP1,FAP fluor counter
Oc1csc(Cc2nc(-c3ccc(Br)cc3)cs2)n1,-8.1,-3.1,1.9,20.6,4.6,3.7,·,·
COc1ccc(OCc2cc(C(=O)NC(C)Cc3cnccn3)no2)c(Cl)c1 (configuration not stated),26.8,-1.3,-2.6,19.6,-8.6,-3.9,·,·
CCOC(=O)c1ccc(S(=O)(=O)N2CCN(S(=O)(=O)CC)CC2)cc1,-9.1,7.5,0.9,-5.0,-2.6,1.2,·,·
COC(=O)Nc1ccc(S(=O)(=O)N2CCCc3cccc(O)c32)cc1,-12.2,-2.5,52.3*,8.8,2.0,-11.7,81.7,i
FC(F)(F)c1cc(-c2ccccc2)nc(-n2cc(Cl)cn2)n1,9.0,-3.4,-14.6,8.7,-10.6,-25.2,·,·
O=c1c(Cl)c(O)ccn1C1OC(CO)C(O)C1O (configuration not stated),·,·,-13.2,-0.9,-2.2,-2.3,·,·
CC(=O)Nc1ccc(S(=O)(=O)N2CCC(Oc3ccc(-n4cnnn4)cc3)CC2)cc1,0.7,-0.3,88.1*,1.0,-10.2,8.8,11.6*,i
NC(=O)CC(NC(=O)Cc1ccc(Cl)cc1)c1ccc(NCCCN2CCCC2=O)c([N+](=O)[O-])c1 (configuration not stated),-2.2,-3.3,26.4,15.6,-8.9,-1.4,66.0,i
O=C1C2CCCCN2C(=O)N1CCCCN1CCN(c2cccc(C(F)(F)F)c2)CC1 (configuration not stated),·,·,59.3*,5.4,6.9,-6.7,69.9,i
O=C1c2ccccc2C(c2nnnn2-c2ccc3c(c2)OCCO3)N1CCCn1ccnc1 (configuration not stated),·,·,·,·,-0.2,-3.0,·,·
CCOC(=O)N1CCN(Cc2c(F)cccc2Cl)CC1,7.7,-3.8,3.1,-5.2,-11.2,-8.5,·,·
CC(C)C[C@@H](CN1CCCC1CN1C(=S)NC[C@@H]1Cc1ccccc1)N1C[C@H](Cc2ccc(O)cc2)N(CCc2ccccc2)C1=S (some centres not stated),·,·,·,·,-0.3,21.5,·,·
COc1ccc(CNCCC(c2ccc(OC)cc2)c2ccccc2OC)cc1 (configuration not stated),-11.4,-2.2,16.1,14.8,-3.7,4.5,90.5,i
O=C(C(c1ccccc1)c1ccccc1)N1CCN(c2ccccn2)CC1,15.0,-2.5,113.3*,19.1,1.3,3.3,15.6*,i
C=CCn1c(CCNC(=O)c2cccs2)nnc1SCC(=O)c1ccc(Br)cc1,-1.0,1.5,98.1*,9.5,3.4,18.3,18.6*,i
Nc1cc(N)cc(-c2nc3ccccc3o2)c1,-0.3,2.0,43.0*,-1.6,-8.1,-0.8,116.2,i
COc1ccccc1C(=O)NC(=O)COC(=O)Cc1ccc(F)cc1,16.8,-4.2,58.5*,-4.8,1.9,-4.1,114.0,i
CC(O)c1c(OCc2ccccc2)ncnc1OCc1ccccc1 (configuration not stated),-5.1,1.6,98.2*,14.7,-1.1,23.7,112.2,i
COc1ccc2c(c1)C(=O)O[C@@H](c1ccccc1)C[C@@H](O)C(=O)CC2,·,·,·,·,-13.7,-4.1,·,·
Cc1ccc(C(=O)C2Oc3ccccc3C3CC(c4ccc(C)cc4)=NN23)cc1 (configuration not stated),5.2,3.8,1.0,12.2,2.5,17.4,·,·
COC(=O)C1=C(C(=O)OC)C(c2ccccc2O)c2sc(=O)[nH]c2S1 (configuration not stated),-17.7,0.1,99.6*,24.8,8.5,-11.5,93.1,i
COc1cccc(NS(=O)(=O)c2ccc3c(c2)CCCN3C(C)=O)c1,4.5,-3.0,46.6*,-4.7,3.8,1.3,115.8,i
Cc1ccc(S(=O)(=O)N2CCN(C(=O)c3ccccn3)CC2)c(C)c1,0.9,-0.3,-2.1,-1.9,-4.1,-9.4,·,·
CCOC(=O)CSc1nc2ccc(NC(=O)CSc3nnnn3Cc3ccccc3)cc2s1,-0.2,1.3,54.0*,0.5,6.3,-24.6,100.5,i
O=c1[nH]c(CN2CCN(c3ncccn3)CC2)nc2c(Br)cc(Br)cc12,-3.5,-4.7,-8.3,6.8,5.0,2.8,·,·
SMILES,APJ antag,APJ ag,B2AR ag,CCR6 antag,CXCR6 block,EBI2 antag,B2AR ag CP1,FAP fluor counter
c1ccc(CNc2nc(N3CCN(Cc4ccccc4)CC3)nc3ccccc23)cc1,6.5,-1.2,16.4,13.4,-10.3,20.3,97.8,i
CC(C)Cc1nc2oc3c(NCC(C)O)ncnc3c2c2c1CCCC2 (configuration not stated),12.8,1.5,-3.2,9.5,2.9,23.3,110.0,i
Cc1cccc(S(=O)(=O)Nc2ccc(-c3cn4ccccc4n3)cc2)c1,-23.4,5.2,78.9*,-10.8,-8.3,-16.2,131.1,i
CCC(=O)NC(=S)NNC(=O)c1ccc(OC)cc1,12.9,-1.4,6.8,23.6,16.8,-3.2,·,·
C=CCN(CC=C)Cc1cc(=O)oc2ccc3ccccc3c12,·,·,·,·,8.4,6.5,·,·
O=C(NCc1ccco1)c1ccc2sc([C@@H]3O[C@H](CO)[C@H](O)[C@H](O)[C@H]3O)nc2c1,·,·,·,·,6.7,-2.5,·,·
O=C(COC(=O)c1ccccc1C(=O)c1ccc(Cl)c([N+](=O)[O-])c1)NC1CC1,18.7,2.2,42.8*,27.5,29.8,12.3,68.1,i
O=C(CCC(=O)OCC(=O)c1ccc([N+](=O)[O-])cc1)Nc1ccccc1Cl,-58.0,6.6,-3.3,-5.8,-7.4,-13.5,·,·
Cc1c(C(=O)Nc2nc3ccccc3[nH]2)oc2ccc(Br)cc12,15.9,-4.1,8.0,41.4,10.8,0.9,·,·
COC(=O)C1(C(=O)OC)c2ncccc2N(S(=O)(=O)c2ccc(C)cc2)C1CC(=O)c1ccccc1 (configuration not stated),·,·,·,·,·,5.5,·,·
COc1ccc(OC)c(NC(=O)COc2ccc(Br)cc2)c1,10.8,-1.7,67.9*,6.8,1.9,16.3,105.0,i
CC(NCCc1ccc(O)cc1)C(O)c1ccc(O)cc1 (configuration not stated),6.5,-6.0,-5.3,15.2,4.2,3.7,90.7,i
O=C(Nc1ncc2c(n1)CC(c1cccc(Cl)c1)CC2=O)c1ccco1 (configuration not stated),28.3,2.0,43.1*,4.1,-1.6,-4.6,75.4,i
Cc1cccc(NC(=O)N2CCC(C(=O)c3ccc(F)cc3)CC2)c1,-22.0,0.4,75.4*,14.1,6.5,29.4,105.1,i

# Source: PubChem BioAssay (several laboratories)
